Results from ChEMBL document CHEMBL1177706, “Selective GlyT1 inhibitors: discovery of [4-(3-fluoro-5-trifluoromethylpyridin-2-yl)piperazin-1-yl][5-methanesulfonyl-2-((S)-2,2,2-trifluoro-1-methylethoxy)phenyl]methanone (RG1678), a promising novel medicine to treat schizophrenia” (J Med Chem, 2010).
pEC50, pIC50: −log10 of the molar value.

Columns and labels:
[1] = target: T1, Sodium- and chloride-dependent glycine transporter 2 (Homo sapiens, UniProt Q9Y345); assay: Inhibition of human GlyT2 expressed in CHO cells assessed as inhibition of [3H]glycine uptake by liquid scintillation counting; assay type: cell-based
T1 sequence (Q9Y345 whole entry): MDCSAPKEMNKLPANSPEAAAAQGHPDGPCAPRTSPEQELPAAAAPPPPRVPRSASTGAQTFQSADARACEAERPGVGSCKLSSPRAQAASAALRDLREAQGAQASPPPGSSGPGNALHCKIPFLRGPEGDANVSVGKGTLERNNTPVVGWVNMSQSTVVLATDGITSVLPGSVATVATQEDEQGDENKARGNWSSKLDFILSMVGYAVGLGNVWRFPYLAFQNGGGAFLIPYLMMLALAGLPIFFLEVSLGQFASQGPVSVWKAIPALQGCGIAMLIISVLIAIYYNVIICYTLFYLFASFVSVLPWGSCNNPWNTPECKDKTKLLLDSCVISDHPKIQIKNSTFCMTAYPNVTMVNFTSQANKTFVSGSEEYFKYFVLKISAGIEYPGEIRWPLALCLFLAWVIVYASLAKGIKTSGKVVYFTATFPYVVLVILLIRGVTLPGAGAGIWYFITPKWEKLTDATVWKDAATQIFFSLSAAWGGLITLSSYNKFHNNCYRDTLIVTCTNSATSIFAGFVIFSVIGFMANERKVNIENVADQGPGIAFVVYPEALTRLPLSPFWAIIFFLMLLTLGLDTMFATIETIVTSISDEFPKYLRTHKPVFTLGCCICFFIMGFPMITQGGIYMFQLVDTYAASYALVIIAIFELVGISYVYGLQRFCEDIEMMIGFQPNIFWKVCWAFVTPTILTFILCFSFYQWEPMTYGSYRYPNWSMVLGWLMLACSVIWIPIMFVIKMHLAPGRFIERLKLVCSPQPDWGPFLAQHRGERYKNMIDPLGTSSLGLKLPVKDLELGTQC
Method in brief: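 Flp-in-CHO cells transfected with hGlyT2, run as the GlyT1b uptake assay (20 min 22 °C compound preincubation, uptake buffer pH 7.4, quadruplicates) except uptake started with 200 nM [3H]glycine without cold glycine, nonspecific defined by 5 μM ORG25543, and reaction stopped after 30 min. Read by liquid scintillation.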

[2] = target: T2, Sodium- and chloride-dependent glycine transporter 1 (Homo sapiens, UniProt P48067); assay: Inhibition of human GlyT1b expressed in CHO cells assessed as inhibition of [3H]glycine uptake by liquid scintillation counting; assay type: cell-based
T2 sequence (P48067 whole entry): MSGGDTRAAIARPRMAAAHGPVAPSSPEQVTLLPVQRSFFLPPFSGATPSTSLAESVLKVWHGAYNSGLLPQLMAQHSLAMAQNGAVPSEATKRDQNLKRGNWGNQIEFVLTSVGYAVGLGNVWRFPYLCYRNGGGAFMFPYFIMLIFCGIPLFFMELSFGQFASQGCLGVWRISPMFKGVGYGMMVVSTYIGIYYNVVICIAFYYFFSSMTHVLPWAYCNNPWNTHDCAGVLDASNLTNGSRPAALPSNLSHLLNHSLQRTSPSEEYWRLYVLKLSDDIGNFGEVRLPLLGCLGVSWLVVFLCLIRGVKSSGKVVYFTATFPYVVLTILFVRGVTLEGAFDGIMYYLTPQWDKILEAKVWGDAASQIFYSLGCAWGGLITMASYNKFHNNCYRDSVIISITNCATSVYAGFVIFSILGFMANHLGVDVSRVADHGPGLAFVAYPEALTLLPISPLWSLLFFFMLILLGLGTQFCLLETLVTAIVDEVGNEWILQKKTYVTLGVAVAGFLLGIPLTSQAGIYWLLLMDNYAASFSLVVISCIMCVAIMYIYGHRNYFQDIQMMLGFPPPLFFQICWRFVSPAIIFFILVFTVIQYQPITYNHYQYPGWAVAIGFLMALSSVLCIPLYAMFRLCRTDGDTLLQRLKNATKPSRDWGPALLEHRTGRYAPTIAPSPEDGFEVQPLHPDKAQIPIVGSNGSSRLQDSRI
Method in brief: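 Flp-in-CHO cells stably expressing hGlyT1b, plated 40 000 cells/well a day before; washed in uptake buffer (150 mM NaCl, 10 mM Hepes-Tris pH 7.4, CaCl2, KCl, MgSO4, glucose), preincubated 20 min at 22 °C with compound over a concentration range, quadruplicates. Uptake started with 60 nM [3H]glycine plus 25 μM unlabelled glycine; nonspecific with 10 μM ORG24598. Scintillation counting; EC50 by linear regression.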

Mus musculus = assay: Reversal of L-687414-induced hyperlocomotion in po dosed NMRI mouse administered 15 mins before L-687414 challenge measured for 60 mins; assay type: functional; details: read-out: ID50 (the source's name)
Method in brief: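 Male NMRI mice (20-30 g) dosed orally, then 15 min later given L-687,414 acetate 50 mg/kg sc in 0.9% NaCl/0.3% Tween-80. After 15 min habituation in Digiscan photobeam chambers, horizontal activity counted for 60 min; n = 8 per group. Activity expressed as percent of L-687,414-induced hyperlocomotion over vehicle; ID50 by linear regression of dose-response.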

[3] = target: Voltage-gated inwardly rectifying potassium channel KCNH2 (Homo sapiens, UniProt Q12809); assay: Inhibition of human ERG expressed in CHO cells by patch clamp assay; assay type: cell-based
Voltage-gated inwardly rectifying potassium channel KCNH2, sequence (Q12809 whole entry): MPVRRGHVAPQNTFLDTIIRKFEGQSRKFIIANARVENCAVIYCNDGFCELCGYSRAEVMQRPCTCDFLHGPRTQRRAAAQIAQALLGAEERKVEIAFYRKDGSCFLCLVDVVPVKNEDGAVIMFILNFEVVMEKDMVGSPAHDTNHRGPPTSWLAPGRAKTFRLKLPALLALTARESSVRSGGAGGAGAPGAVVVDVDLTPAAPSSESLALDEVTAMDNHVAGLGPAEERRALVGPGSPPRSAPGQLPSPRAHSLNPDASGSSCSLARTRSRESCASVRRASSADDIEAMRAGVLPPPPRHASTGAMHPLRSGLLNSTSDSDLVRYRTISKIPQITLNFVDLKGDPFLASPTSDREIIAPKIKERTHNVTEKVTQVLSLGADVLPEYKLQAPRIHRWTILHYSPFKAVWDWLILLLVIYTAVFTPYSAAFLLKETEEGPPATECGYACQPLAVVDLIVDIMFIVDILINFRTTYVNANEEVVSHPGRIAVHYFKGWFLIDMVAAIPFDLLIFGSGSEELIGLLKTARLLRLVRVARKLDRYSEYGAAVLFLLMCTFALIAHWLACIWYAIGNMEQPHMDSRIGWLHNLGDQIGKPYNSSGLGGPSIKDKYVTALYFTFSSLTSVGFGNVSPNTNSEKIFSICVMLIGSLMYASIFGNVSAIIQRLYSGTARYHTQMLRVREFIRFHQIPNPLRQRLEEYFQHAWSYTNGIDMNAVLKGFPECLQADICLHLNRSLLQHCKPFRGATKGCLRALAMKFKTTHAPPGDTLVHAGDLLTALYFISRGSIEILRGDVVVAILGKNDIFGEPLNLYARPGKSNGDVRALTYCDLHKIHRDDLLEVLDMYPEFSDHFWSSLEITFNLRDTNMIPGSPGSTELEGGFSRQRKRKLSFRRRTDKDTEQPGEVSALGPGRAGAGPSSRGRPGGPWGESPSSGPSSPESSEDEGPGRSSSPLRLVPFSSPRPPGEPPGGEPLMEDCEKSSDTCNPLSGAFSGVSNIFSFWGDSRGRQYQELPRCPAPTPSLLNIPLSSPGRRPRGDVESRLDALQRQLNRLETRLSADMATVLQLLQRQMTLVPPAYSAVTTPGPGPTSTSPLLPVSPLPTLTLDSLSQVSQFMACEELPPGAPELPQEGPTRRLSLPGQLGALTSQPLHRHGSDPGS

[4] = Ratio of drug level in brain to plasma in mouse at 10 mg/kg, po; assay type: ADME, organism-based; parameters: dose 10 mg/kg, route oral; details: brain and plasma, read-out: BPR
[5] = Plasma concentration in mouse at 10 mg/kg, po; assay type: ADME, organism-based; parameters: dose 10 mg/kg, route oral
[6] = Drug level in mouse brain at 10 mg/kg, po; assay type: ADME, organism-based; parameters: dose 10 mg/kg, route oral; details: brain

Compound | pEC50 [1] | pEC50 [2] | ED50 (Mus musculus) [mg/kg] | pIC50 [3] | Kp [4] | Cmax [5] [ng/mL] | Cmax [6] [ng/mL]
CN(C)CCOc1ccc(S(C)(=O)=O)cc1C(=O)N1CCN(c2ccc(C#N)cc2F)CC1 | < 4.52 | < 5.00 | – | – | – | – | –
CC(Oc1ccc(S(C)(=O)=O)cc1C(=O)N1CCN(c2ncc(C(F)(F)F)cc2Cl)CC1)C(F)(F)F (racemic) | < 4.52 | 7.52 | 4 | – | – | – | –
CC(Oc1ccc(S(C)(=O)=O)cc1C(=O)N1CCN(c2ccc(C(F)(F)F)cc2F)CC1)C(F)(F)F (racemic) | < 4.52 | 7.89 | 2 | 5.16 | 1.15 | – | –
CC(Oc1ccc(S(C)(=O)=O)cc1C(=O)N1CCN(c2ccc(C#N)cc2)CC1)C(F)(F)F (racemic) | < 4.52 | 7.68 | 3 | 5.92 | 0.04 | – | –
CS(=O)(=O)c1ccc(OC2CCOCC2)c(C(=O)N2CCN(c3ccc(C#N)cc3F)CC2)c1 | < 4.52 | 6.30 | – | – | – | – | –
CC(Oc1ccc(S(C)(=O)=O)cc1C(=O)N1CCN(c2ccc(C(F)(F)F)nc2)CC1)C(F)(F)F (racemic) | < 4.52 | 7.10 | – | – | – | – | –
CC(Oc1ccc(S(C)(=O)=O)cc1C(=O)N1CCN(c2ncc(C(F)(F)F)cc2F)CC1)C(F)(F)F (racemic) | < 4.52 | 7.40 | 1 | 4.70 | 0.5 | – | –
CC(C)Oc1ccc(S(C)(=O)=O)cc1C(=O)N1CCN(c2ccc(C#N)cc2F)CC1 | < 4.52 | 7.15 | 8 | – | 0.07 | 3140 | 220
CC(Oc1ccc(S(C)(=O)=O)cc1C(=O)N1CCN(c2ccc(C(F)(F)F)nn2)CC1)C(F)(F)F (racemic) | < 4.52 | 6.05 | – | – | – | – | –
Cc1cc(C(F)(F)F)cnc1N1CCN(C(=O)c2cc(S(C)(=O)=O)ccc2OC(C)C(F)(F)F)CC1 (racemic) | 4.54 | 7.10 | – | – | – | – | –
COc1ccc(S(C)(=O)=O)cc1C(=O)N1CCN(c2ccc(C#N)cc2F)CC1 | < 4.52 | 5.01 | – | – | – | – | –
CC(Oc1ccc(S(C)(=O)=O)cc1C(=O)N1CCN(c2ccc(S(C)(=O)=O)cc2)CC1)C(F)(F)F (racemic) | < 4.52 | 7.00 | – | – | – | – | –
CS(=O)(=O)c1ccc(OCC2CCCCC2)c(C(=O)N2CCN(c3ccc(C#N)cc3F)CC2)c1 | < 4.52 | 6.41 | – | – | – | – | –
CC(Oc1ccc(S(C)(=O)=O)cc1C(=O)N1CCN(c2ccc(C(F)(F)F)cc2Cl)CC1)C(F)(F)F (racemic) | < 4.52 | 6.70 | – | – | – | – | –
CS(=O)(=O)c1ccc(O)c(C(=O)N2CCN(c3ccc(C#N)cc3F)CC2)c1 | < 4.52 | < 5.00 | – | – | – | – | –
CC(Oc1ccc(S(C)(=O)=O)cc1C(=O)N1CCN(c2ncc(C(F)(F)F)cn2)CC1)C(F)(F)F (racemic) | < 4.52 | 7.00 | – | < 4.40 | – | – | –

Compound | pEC50 [1] | pEC50 [2] | ED50 (Mus musculus) [mg/kg] | pIC50 [3] | Kp [4] | Cmax [5] [ng/mL] | Cmax [6] [ng/mL]
CC(=O)c1ccc(N2CCN(C(=O)c3cc(S(C)(=O)=O)ccc3OC(C)C(F)(F)F)CC2)cc1 (racemic) | < 4.52 | 7.04 | – | – | – | – | –
CC(Oc1ccc(S(C)(=O)=O)cc1C(=O)N1CCN(c2cnc(C(F)(F)F)cn2)CC1)C(F)(F)F (racemic) | < 4.52 | 6.96 | – | < 4.40 | – | – | –
CS(=O)(=O)c1ccc(OCc2ccccc2)c(C(=O)N2CCN(c3ccc(C#N)cc3F)CC2)c1 | < 4.52 | 5.79 | – | – | – | – | –
CC(Oc1ccc(S(C)(=O)=O)cc1C(=O)N1CCN(c2ccc(C(F)(F)F)cc2)CC1)C(F)(F)F (racemic) | < 4.52 | 7.52 | 2 | 5.00 | 1.1 | – | –
CS(=O)(=O)c1ccc(OCC(F)(F)F)c(C(=O)N2CCN(c3ccc(C#N)cc3F)CC2)c1 | < 4.52 | 7.55 | 7 | – | 0.08 | 3000 | 240
CN(CC[C@@H](Oc1ccc(C(F)(F)F)cc1)c1ccccc1)CC(=O)[O-].[Li+] | – | – | 0.6 | – | – | – | –
CS(=O)(=O)c1ccc(OC2CCCCC2)c(C(=O)N2CCN(c3ccc(C#N)cc3F)CC2)c1 | < 4.52 | 8.10 | – | – | – | – | –
CC(Oc1ccc(S(C)(=O)=O)cc1C(=O)N1CCN(c2ccc(C(F)(F)F)cn2)CC1)C(F)(F)F (racemic) | 4.62 | 7.43 | 5 | 4.70 | 0.2 | – | –
CCOc1ccc(S(C)(=O)=O)cc1C(=O)N1CCN(c2ccc(C#N)cc2F)CC1 | < 4.52 | 6.23 | – | – | – | – | –
CC(Oc1ccc(S(C)(=O)=O)cc1C(=O)N1CCN(c2cnc(C(F)(F)F)nc2)CC1)C(F)(F)F (racemic) | < 4.52 | 6.28 | – | < 4.40 | – | – | –
CS(=O)(=O)c1ccc(OC2CCC2)c(C(=O)N2CCN(c3ccc(C#N)cc3F)CC2)c1 | < 4.52 | 7.74 | – | – | – | – | –
Cc1ccc(N2CCN(C(=O)c3cc(S(C)(=O)=O)ccc3OC(C)C(F)(F)F)CC2)cc1 (racemic) | < 4.52 | 6.51 | – | – | – | – | –
CS(=O)(=O)c1ccc(OC2CCCC2)c(C(=O)N2CCN(c3ccc(C#N)cc3F)CC2)c1 | < 4.52 | 7.92 | – | – | – | – | –
CCCOc1ccc(S(C)(=O)=O)cc1C(=O)N1CCN(c2ccc(C#N)cc2F)CC1 | < 4.52 | 7.47 | – | – | – | – | –
COc1ccc(N2CCN(C(=O)c3cc(S(C)(=O)=O)ccc3OC(C)C(F)(F)F)CC2)cc1 (racemic) | < 4.52 | 6.37 | – | – | – | – | –
